*1 amine or outer side, *2 acyl side, *3 side chain or, on linkers, in order; H or OH if unused. Where a SMILES comes first, the peptide text is derived from it. Bridges are numbered along the chain shown (N, C = ends). Triazole bridges read from a SMILES are 1,4-linked. [ ]: non-standard residue; d: D form. The star is where a group is joined. RhodamineB = CCN(CC)c1ccc2c(-c3ccccc3C(=O)*)c3ccc(=[N+](CC)CC)cc-3oc2c1; Lys(N3) = [N-]=[N+]=NCCCC[C@H](N)C(=O)O; NMeGABA = CN(CCCC(=O)[*:2])[*:1]; Pra = C#CC[C@H](N)C(=O)O
How the values were obtained:
[1] = biological target: D570-A583 epitope of proMMP2 (Fluo-epitope) (Homo sapiens, UniProt P08253); assay: FRET binding assay; conditions: 100 nM Fluo-epitope, varying Rhod-peptide
Summary of the method: (§1)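 Fluorescein-labelled epitope held at 100 nM final and mixed with a concentration series of rhodamine-tagged cyclic peptide. Mixtures were incubated 30 min, then FRET intensity was read on a microplate reader. Each point used individually prepared triplicate samples.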

[2] = system: Fluo-C5 (C-terminal scrambled epitope); assay: FRET binding assay with partially scrambled epitope C5; conditions: 100 nM Fluo-epitope variation
Summary of the method: as §1

[3] = system: Fluo-M5 (middle segment scrambled epitope); assay: FRET binding assay with partially scrambled epitope M5; conditions: 100 nM Fluo-epitope variation
Summary of the method: as §1

[4] = system: Fluo-N5 (N-terminal scrambled epitope); assay: FRET binding assay with partially scrambled epitope N5; conditions: 100 nM Fluo-epitope variation
Summary of the method: as §1

[5] = biological target: Fluo-epitope (fluorescein-labeled D570-A583 epitope of proMMP2) (human); assay: FRET or BRET

**Q.** Which “binding affinity to the epitope (FRET)” value [1] does the source give for `CCN(CC)c1ccc2c(-c3ccccc3C(=O)N(C)CCCC(=O)N[C@H]3Cc4cn(nn4)CCCC[C@@H](C(N)=O)NC(=O)[C@H](Cc4ccc(O)cc4)NC(=O)[C@@H]4CCCN4C(=O)[C@H](Cc4c[nH]cn4)NC(=O)[C@@H]4CCCN4C(=O)[C@H](Cc4c[nH]c5ccccc45)NC3=O)c3ccc(=[N+](CC)CC)cc-3oc2c1` [Rhod-cy(WPHPY)] (RhodamineB-[NMeGABA][Pra]WPHPY[Lys(N3)]-NH2; triazole 2-8; N-terminus assumed) here?
**A.** highest binding affinity

**Q.** And the “binding to scrambled epitope C5 (FRET)” value [2]?
**A.** not able to bind

**Q.** What about the “binding to scrambled epitope M5 (FRET)” value [3] of the same molecule?
**A.** retained the binding affinity

**Q.** And the “binding to scrambled epitope N5 (FRET)” value [4]?
**A.** retained the binding affinity

**Q.** With cy(WPHPY) (peptide) as the molecule, how does the Kd [5] read?
**A.** 1 nM

— paper PMC7437931 (Journal of medicinal chemistry, 2020)
